Calb FLC – C. albicans growth inhibition with fluconazole, primary screen, CaCi-2 strain, Alamar Blue fluorescence; C. albicans CaCi-2 (fluconazole-resistant clinical isolate) + fluconazole, 48 h; growth inhibition, % (no concentration beside the values); hit rate 0.57% among 300,000; AID 1979, 2009;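 active = growth inhibition above about 58% in most replicates, limit read from the data, passing the limit was not always enough; inconclusive = exactly half the replicates above a set limit; inactive = most replicates below a set limit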;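 also: all wells also contain fluconazole at 8 µg/ml as a sub-toxic cotreatment; 0% = median of DMSO wells and 100% = median of geldanamycin control wells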
L major viab – Leishmania major promastigote growth inhibition, primary screen; inhibition, % at 10 µM; AID 1063, 2008; Leishmania major promastigotes, resazurin fluorescence viability; hit rate 9% among 200,000; in the data active = inhibition above about 50%;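 also: promastigotes grown with compound for 44 hours at 28 °C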
NALP3 yeast inh – NALP3 inflammasome inhibitors in reconstituted yeast, primary screen, luminescence, uHTS | inhibition, % at 10 µM | AID 2825, 2010 | hit rate 0.39% among 330,000 | Yeast reconstituted NLRP3/ASC/caspase-1, beta-gal luminescence, 24 h;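 active = inhibition of 50% or more; inactive = inhibition below 50%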;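 also: plate controls were induced DMSO wells for no effect and uninduced yeast grown without galactose for full effect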
NALP1 yeast inh – NALP1 inflammasome inhibitors in reconstituted yeast, colorimetric, S. cerevisiae, triplicate retest; S. cerevisiae NALP1/ASC/caspase-1 growth, X-gal OD620, 72 h; hit rate 0.61% among 280,000; inhibition, % at 10 µM; AID 2071, 2009; in the data active = inhibition mostly above about 24%, no sharp cut-off; inactive = mostly below about 32%
T cruzi repl – inhibitors of intracellular T. cruzi growth, primary screen, luminescence, NIH3T3 host cells. T. cruzi beta-gal in NIH3T3, 90 h. inhibition, % (concentration not given with the values). hit rate 1.4% among 300,000;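 active = mean inhibition across valid replicates above about 55%, limit read from the data; inconclusive = mean below that limit but half or more replicates reach it; inactive = mean below it, under half of replicates reach it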;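 also: signal also drops with host cell toxicity which is not excluded here; 0% = plate median of DMSO wells and 100% = zero luminescence signal; higher percent means less beta-gal luminescence so fewer parasites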
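Material: NIH/3T3 host cells with β-galactosidase reporter T. cruzi; Input: 5,000 host fibroblasts per well; Medium: DMEM, 2% fetal bovine serum; Compound: 50 nL DMSO compound solution per well; Schedule: 3 h host attachment, then at least 90 h co-culture; Detection: luminescent β-galactosidase signal after 60 min lysis.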
PolyA inhibitor – polyadenylation inhibitors in yeast reporter cells, primary screen, luminescence, S. cerevisiae | S. cerevisiae SKY197-pL101 polyadenylation reporter, beta-gal luminescence; efflux-impaired pdr1/pdr3 knockout yeast; score 100 = 6 SD above DMSO | activity score, % at 12 µM | hit rate 0.02% among 300,000;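 active = lowest replicate activity score at least 50, where 100 means six control SD above control mean; inconclusive = lowest score under 50 but half or more replicates reach 50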;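 also: yeast exposed to compound for 9 h at 30 °C; higher score means more reporter readthrough which indicates perturbed polyadenylation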
Starred values were filed as active, the others as inactive; u = inconclusive; x = no result shown. This excerpt belongs to a sample that is enriched for hits.

SMILES	Calb FLC	L major viab	NALP3 yeast inh	NALP1 yeast inh	T cruzi repl	PolyA inhibitor
COc1ccc(O)c(/C=N/NC(=O)c2ccc(CSc3nc(C)cc(C)n3)cc2)c1	119*	99*	15	38	41	6
O=C(N/N=C/c1cccs1)c1cc(-c2ccc(Cl)s2)[nH]n1	3	x	5	-10	5	6
CCCN1C/C(=C/c2cccc([N+](=O)[O-])c2)C(=O)/C(=C/c2cccc([N+](=O)[O-])c2)C1	x	101*	x	-8	x	x
Nc1nc(-c2ccccc2)cs1	-34	-4	20	18	-13	7
Cc1cc(C)c2c(N)c(C(=O)c3cccc(Cl)c3)sc2n1	-10	100*	-6	32	38	8
CSc1ccc(C#N)cc1NC(=O)c1ccccc1C	-3	4	23	20	-10	2
COc1cc(OC)cc(C(=O)OCC(=O)NCCCc2ccccc2)c1	0	x	13	7	2	5
CCCOc1ccc(NC(=O)OC2CCN(C)CC2)cc1	-9	-6	-2	34	55*	5
OC(CNCc1ccccc1)COCc1ccc(Cl)cc1 (stereo not given)	-4	84*	15	7	38	10
O=C1c2cccc3cccc(c23)C(=O)N1c1nccs1	-13	-2	-5	11	x	-24
CCN(CC)S(=O)(=O)c1cccc(NC(=O)C(=O)c2c(-c3ccccc3)cc3ccccn23)c1	7	98*	18	-10	48	0
Cc1ccc(C(c2nnnn2C(C)(C)C)N(Cc2ccco2)Cc2cccs2)cc1 (stereo not given)	2	19	-6	11	64*	-9
Cc1c(-c2ncn[nH]2)sc(C#N)c1-c1ccccc1	48	-9	38	21	7	-25
Cc1cc(C)c(C)c(S(=O)(=O)N2CCC(C(=O)NCCCN3CCCC3=O)CC2)c1C	x	x	23	x	x	x
Cc1onc(-c2ccccc2)c1C(=O)N1CCCc2ccccc21	15	98*	15	3	-5	-26
O=C(Cc1ccc(O)cc1)NCCNC(=S)NCc1ccccc1	-6	x	16	5	-12	7
CC1(C)CC(=O)C2=C(C1)Nc1ccccc1NC2c1ccc(F)c(F)c1 (stereo not given)	8	x	13	16	16	-7
CC1CCc2sc(C(=O)OCC(=O)NCc3ccc(F)cc3)cc2C1 (stereo not given)	-8	-8	19	32	0	-11
OCCNCCCCOc1ccc(OCc2ccccc2)cc1	-1	100*	15	28	42	0
N=c1c2c3c(sc2ncn1Cc1ccccc1)CCCC3	8	92*	13	26	-24	-7
COc1ccc2nc(NC(=O)C(NS(=O)(=O)c3cccs3)C(C)C)sc2c1 (stereo not given)	-21	89*	0	x	-33	-10
COc1ccc(CNC(=O)c2ccc(CS(=O)(=O)c3ccc(Br)cc3)o2)cc1	9	x	19	11	10	-10
CS(=O)(=O)c1ccc(NCCc2ccc(S(N)(=O)=O)cc2)c([N+](=O)[O-])c1	3	x	7	-21	4	u
FC(F)(F)c1cccc(OCCN2CCN(Cc3ccccc3)CC2)c1	-21	76*	9	32	39	-53
Cc1cccc(C(=O)NNC(=S)NC(=O)c2cccs2)c1	102*	x	21	-5	-7	-7
CCN(CC)c1ccc(/C=C/c2ccc3ccc(OC)cc3[n+]2CC)cc1	105*	x	26	11	61*	-48
CCCCOP(=O)(c1ccc(N(C)C)cc1)C(O)c1ccc(OC)cc1 (stereo not given)	7	x	-7	1	-10	-23

From PubChem
